# From PubChem BioAssay
# Most compounds without a hit are left out; they make up all but 2.2% or so of the library.
# FGF22 binding-1: FGF22 (human) thermal shift binding; recombinant FGF22 thermal shift, SYPRO orange fluorescence; percent of sucrose octasulfate shift, DMSO zero; activity (Tm shift, normalised), % at 9.99 µM; 340,000 compounds, 1.5% hits; AID 651658;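 active = mean Tm shift, scaled 0 neutral to 100 positive control, at about 1.3% or above, every replicate too, limit read from the data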
# Target sequence (Q9HCT0 whole entry, looked up): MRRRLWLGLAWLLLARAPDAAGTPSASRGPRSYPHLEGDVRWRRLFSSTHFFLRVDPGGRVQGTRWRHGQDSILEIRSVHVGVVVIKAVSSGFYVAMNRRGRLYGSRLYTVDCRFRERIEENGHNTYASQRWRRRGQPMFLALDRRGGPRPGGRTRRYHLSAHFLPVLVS
# SIRT5 inh: sirtuin-5 (human) deacylase inhibition; Q9NXA8; Purified SirT5, succinyl-peptide AMC, trypsin-coupled fluorescence; inhibition, % at 15 µM; 330,000 compounds, 1.1% hits; in the data active = inhibition above about 15%
# Target sequence (Q9NXA8 whole entry, looked up): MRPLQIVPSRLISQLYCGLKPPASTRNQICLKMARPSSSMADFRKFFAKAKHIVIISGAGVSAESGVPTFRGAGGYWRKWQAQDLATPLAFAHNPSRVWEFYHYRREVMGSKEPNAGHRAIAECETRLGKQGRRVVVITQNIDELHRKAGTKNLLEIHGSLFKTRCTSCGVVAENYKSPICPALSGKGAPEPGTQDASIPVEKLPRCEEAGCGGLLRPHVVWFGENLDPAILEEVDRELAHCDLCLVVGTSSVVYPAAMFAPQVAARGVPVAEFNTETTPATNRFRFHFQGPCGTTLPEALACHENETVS
# ERAP1 HTS inh: ERAP1 (human) enzyme inhibition. inhibition, % at 10.7 µM. Q9NZ08. 340,000 compounds, 0.15% hits. recombinant ERAP1, Leu-AMC fluorescence, 60 min;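 active = mean replicate inhibition of at least 30%, or all replicates individually reaching that 30% level; inactive = mean below 30% and not every replicate reaching it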;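 also: 0% = neutral control wells and 100% = L-leucinethiol positive control wells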
# PGC1a acetyl inh: modulators of PGC1a acetylation; U2OS PGC1a acetylation, AlphaScreen anti-acetyl-lysine; with virally co-expressed GCN5 acetyltransferase; inhibition, % at 15.6 µM; 350,000 compounds, 0.17% hits; AID 651687;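 active = every replicate shows inhibition of at least 40%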;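 also: 0% = neutral control wells and 100% = positive control wells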
# FN deposition inh: fibronectin deposition inhibition; AH1F fibroblasts, Alexa488-fibronectin deposition fluorescence, overnight; inhibition, % at 12.6 µM; 350,000 compounds, 0.086% hits; AID 743247;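 active = mean inhibition across replicates of 30% or more, regardless of how many single replicates reach that level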;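 also: positive control wells lacked labelled fibronectin entirely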
#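 Assay system: AH1F fibroblasts assembling fluorescent fibronectin matrix; Amount: 10000 AH1F cells per well; Buffer or medium: DMEM, 2% serum; Probe or stimulus: Alexa488-fibronectin, 24 nM final in well; Doses: single compound dose, delivered by pin transfer; Incubation: 1 h adhesion, overnight exposure; Measured by: fluorescence 485/525 nm; Read-out: fibronectin deposition inhibition.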
# FGF22 binding-2: FGF22 (human) binding in thermal shift | recombinant FGF22 thermal shift, SYPRO orange fluorescence | shares compounds with FGF22 binding-1 | 1,000 compounds, 2% hits | thermal shift activity, °C (ΔTm) at 38 µM;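 active = fitted rise in melting shift crosses a set limit at or below the top valid dose tested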
# TSA no protein: shows thermal shift signal without protein, FGF22 counter-screen; 1,000 compounds, 2% hits; AC50, µM (titrated, usually from 38 µM); shares compounds with FGF22 binding-1; compound-only SYPRO orange thermal shift counter-screen, no protein; AID 743019;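 active = rising signal whose fitted curve reaches the 0.54 level within the top valid dose, showing a melting point, actives reach about 13 µM in these data; inactive = the rest, including activity in the opposite direction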; also: value is where the raw curve crosses a fixed level and not half-maximal
# * = called active by the depositor; i = inactive; / = no result shown; [ ] = dose if it differs, or a comment.
SMILES,FGF22 binding-1,SIRT5 inh,ERAP1 HTS inh,PGC1a acetyl inh,FN deposition inh,FGF22 binding-2,TSA no protein
COCC(=O)N1CC2(C1)[C@H](c1ccccc1)[C@@H](CO)N2C(=O)NC1CCCC1,1.3*,-0.4,0.8,8.0,3.3,0.018,i
O=C(COC(=O)c1ccc(OC(F)(F)F)cc1)NCCN1C(=O)CSC1=O,0.3,0.4,-0.2,-0.2,-8.2,/,/
C[C@H]1CN([C@@H](C)CO)C(=O)Cc2cc(NC(=O)c3ccncc3)ccc2O[C@H]1CN(C)S(=O)(=O)c1cn(C)cn1,0.0,-5.3,-0.2,0.4,/,/,/
COc1cc(OC)c(C(=O)OCC(=O)NCC2CCCCC2)cc1OC,9.3*,-3.2,6.9,7.6,-3.4,0.065,i
COc1cccc(NC(=O)N(C)C[C@H]2Oc3cc(C#Cc4ccccc4)ccc3S(=O)(=O)N([C@@H](C)CO)C[C@@H]2C)c1,-0.3,/,/,0.2,-3.8,/,/
C[C@H]1CN([C@@H](C)CO)C(=O)c2cccc(NC(=O)Nc3ccc4c(c3)OCO4)c2O[C@H]1CN(C)S(=O)(=O)c1cn(C)cn1,1.6*,3.5,2.6,-1.0,5.3,-0.079,i
CC(C)(C)[S@](=O)N1Cc2cc(C(=O)N[C@@H]3CCN(Cc4ccccc4)C3)nc(-c3cccc(-c4cccnc4)c3)c2[C@@H]1CCO,2.1*,-0.1,-2.3,-14.9,-4.3,-0.105[42 µM],i
C[C@@H]1CN([C@@H](C)CO)C(=O)c2cc(NS(C)(=O)=O)ccc2O[C@@H]1CN(C)Cc1ccc2c(c1)OCO2,1.9*,-1.1,3.5,0.8,7.8,-0.115,i
COc1ccc2c3c([nH]c2c1)[C@H](CO)N(C(=O)Nc1ccc(F)cc1)CC31CCN(S(=O)(=O)c2cccs2)CC1,16.2*,12.8,1.0,2.9,/,0.032[42 µM],i
CCc1nnc(NS(=O)(=O)c2ccc(Nc3ccc([N+](=O)[O-])c4nonc34)cc2)s1,2.0*,7.0,19.3,6.7,3.5,0.195,i
O=C(NCc1ccccc1)N[C@@H](Cc1ccccc1)C(=O)O,/,/,/,6.1,-4.6,/,/
O=C(NC1CC1)c1cccc(NC(=O)c2cnn(-c3ccccc3)n2)c1,1.4*,-0.8,1.2,4.3,/,0.036,i
O=C(C[C@@H]1CC[C@H]2[C@@H](COC[C@@H](O)CN2C(=O)c2ccccc2F)O1)NCc1ccccc1,1.8*,1.4,0.4,7.0,-2.6,0.033[42 µM],i
CCN1C(=O)C(CC(=O)Nc2ccc(OC)cc2)N(Cc2ccc3c(c2)OCO3)C1=S (stereo not given),2.0*,-2.4,-0.2,/,-1.2,0.007,i
CS(=O)(=O)Nc1ccc2c(c1)[C@@H]1C[C@H](CC(=O)NCCc3ccccc3)O[C@@H](CO)[C@@H]1O2,1.4*,-1.2,2.2,-1.9,8.6,-0.079,i
COc1ccc(NC(=O)N(C)C[C@@H]2Oc3ccc(NC(=O)Cc4ccccc4)cc3C(=O)N([C@H](C)CO)C[C@H]2C)cc1,1.5*,-0.2,-1.5,-0.7,/,0.097[42 µM],i
C[C@@H]1CN([C@@H](C)CO)S(=O)(=O)c2ccc(C#CC3(O)CCCC3)cc2O[C@H]1CN(C)C(=O)c1cccnc1,0.1,-2.9,0.5,-3.1,/,/,/
C[C@H](CO)N1C[C@H](C)[C@@H](CN(C)C(=O)Nc2ccc3c(c2)OCO3)Oc2ccc(NS(=O)(=O)c3ccccc3)cc2CC1=O,/,/,/,-8.2,/,/,/
COc1ccccc1NS(=O)(=O)NC(=O)c1c(C)[nH]c2ccccc12,-0.2,-1.1,-3.0,/,-13.6,/,/
O=C(O)c1ccccc1/C=N/Nc1ccc(S(=O)(=O)N2CCOCC2)cc1[N+](=O)[O-],0.1,3.7,18.1,9.0,-0.9,/,/
COc1cc(NS(=O)(=O)c2ccc(NS(=O)(=O)c3ccc(NC(C)=O)cc3)cc2)nc(OC)n1,1.4*,6.5,-4.4,12.0,3.5,0.121,i
COc1cc(OC)c(C(=O)OCC(=O)NC2CCCCCCC2)cc1OC,-0.6,/,-4.7,/,-4.6,/,/
CCCC(=O)c1ccc(OCc2cn(CC(=O)c3ccc(O)cc3)nn2)cc1,1.5*,4.0,1.9,-1.8,-7.8,0.04,i
COCC(=O)Nc1ccc2c(c1)[C@H]1C[C@@H](CC(=O)NCc3ccccn3)O[C@H](CO)[C@H]1O2,1.3*,10.9,3.1,2.8,2.1,-0.032,i
Cn1cccc1/C=N/NC(=O)Cc1cccc2ccccc12,2.1*,-6.7,0.4,/,0.1,0.066,i
SMILES,FGF22 binding-1,SIRT5 inh,ERAP1 HTS inh,PGC1a acetyl inh,FN deposition inh,FGF22 binding-2,TSA no protein
CC1=NN(C(N)=S)C(=O)C1N=Nc1cccc(C)c1 (stereo not given),0.6,-4.2,/,-3.0,/,/,/
Oc1c(CN2CCOCC2)cc(CN2CCOCC2)c(O)c1O,1.4*,/,22.6,6.6,-7.5,0.096,i
C[C@H]1CN([C@@H](C)CO)C(=O)c2cccc(NS(=O)(=O)c3cccs3)c2O[C@@H]1CN(C)CC1CCCCC1,-0.2,-6.7,-0.3,/,-4.2,/,/
COc1ccc(Nc2nc(OC)nc(N3CCOCC3)n2)cc1,-0.2,-3.0,/,-0.4,-3.4,/,/
NC(=O)c1ccsc1NC(=O)COC(=O)CCCOc1ccccc1,1.9*,1.7,-0.4,2.9,-7.7,0.118,i
O=C(O)C[C@@H]1C[C@H]2c3cc(NC(=O)Nc4ccc(C(F)(F)F)cc4)ccc3O[C@H]2[C@@H](CO)O1,23.3*,5.5,-1.7,3.7,3.5,-0.169,i
CCC(=O)N1[C@@H]2CN(C(=O)Nc3cccc(Cl)c3)c3ccccc3[C@@H]2[C@@H]1CO,0.2,2.4,2.2,-2.6,/,/,/
CCN1C(=O)C(CC(=O)Nc2ccc(OC)cc2)N(CCc2ccc(OC)cc2)C1=S (stereo not given),1.6*,-3.5,-0.7,/,-11.0,0.125,i
Cc1ccc(S(=O)(=O)Nc2ccc3c(c2)CC(=O)N([C@H](C)CO)C[C@@H](C)[C@H](CN(C)C(=O)Nc2ccccc2)O3)cc1,2.2*,2.7,1.8,5.1,-9.8,0.134,i
O=C(C[C@@H]1CC[C@H]2[C@@H](COC[C@@H](O)CN2C(=O)c2ccccc2)O1)Nc1ccc(-c2ccccc2)cc1,/,3.3,-0.7,15.3,-7.4,/,/
O=C(C[C@@H]1CC[C@@H]2[C@H](COC[C@H](O)CN2Cc2cc(F)ccc2F)O1)NCc1ccc(F)cc1,0.6,-4.0,1.1,5.5,-2.6,/,/
CO[C@H]1CN(C)C(=O)c2ccc(NC(C)=O)cc2OC[C@H](C)N(C(=O)C2CC2)C[C@H]1C,0.1,-5.5,-0.6,-0.2,5.0,/,/
COc1ccccc1-c1cn(CC[C@H]2CC[C@@H](NC(=O)C3CCOCC3)[C@H](CO)O2)nn1,0.1,-0.4,-0.7,5.1,/,/,/
CC(C)CC#Cc1ccc([C@H]2[C@H](CO)N3C(=O)CN(C(=O)CN4CCOCC4)C[C@@H]23)cc1,/,-3.5,/,-5.1,/,/,/
